According to ChEMBL document CHEMBL4346672, “Antimicrobial and KPC/AmpC inhibitory activity of functionalized benzosiloxaboroles” (Eur J Med Chem, 2019):
In brackets after ≈: the same amount, converted by molar mass. Activity calls are given as the source filed them. No cut-off for these calls is given here.

Experiments:
Acinetobacter baumannii [1] = assay: Antibacterial activity against Acinetobacter baumannii ATCC 19606 assessed as fold reduction of MIC in presence of efflux pump inhibitor PAbetaN incubated for 18 hrs by broth microdilution method; format: functional
Summary of the method: (§1)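 MICs determined with and without PAβN at 50 mg/L in Mueller-Hinton broth containing 1 mM MgSO₄. 2-fold serial dilutions per CLSI. Fold change taken from the paired MICs after 35 °C, 18 h.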

Escherichia coli [2] = assay: Antibacterial activity against Escherichia coli ATCC 25922 assessed as diameter of zone inhibition measured after 18 hrs by CLSI disc diffusion method; format: functional
Summary of the method: (§2)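 Disc diffusion on Mueller-Hinton II agar. Compounds dissolved in DMSO. Strains stored at -80 °C and subcultured twice on tryptic soy agar before testing. Inhibition zones read after 35 °C, 18 h.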

Proteus mirabilis [3] = assay: Antibacterial activity against Proteus mirabilis ATCC 12453 assessed as diameter of zone inhibition measured after 18 hrs by CLSI disc diffusion method; format: functional; summary of the method: as §2
Enterococcus faecium = assay: Antibacterial activity against Enterococcus faecium ATCC 6057 assessed as diameter of zone inhibition measured after 18 hrs by CLSI disc diffusion method; format: functional; summary of the method: as §2
[4] = Dissociation constant, pKa1 of compound in 0.1 M NaOH by potentiometric analysis; format: physicochemical
[5] = test system: Bordetella bronchiseptica; assay: Antibacterial activity against Bordetella bronchiseptica ATCC 4617 assessed as diameter of zone inhibition measured after 18 hrs by CLSI disc diffusion method; format: functional; summary of the method: as §2
[6] = test system: Staphylococcus epidermidis; assay: Antibacterial activity against Staphylococcus epidermidis ATCC 12228 measured after 18 hrs by CLSI broth dilution method; format: functional; conditions: ATCC 12228, 18 h
Summary of the method: (§3)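 Broth MIC in Mueller-Hinton II broth following CLSI, compounds dissolved in DMSO. Strains subcultured twice on tryptic soy agar before testing. Growth read after 35 °C, 18 h.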

Enterobacter cloacae [7] = assay: Antibacterial activity against Enterobacter cloacae DSM 6234 assessed as diameter of zone inhibition measured after 18 hrs by CLSI disc diffusion method; format: functional; summary of the method: as §2
[8] = test system: Staphylococcus epidermidis; assay: Antibacterial activity against Staphylococcus epidermidis ATCC 12228 assessed as diameter of zone inhibition measured after 18 hrs by CLSI disc diffusion method; format: functional; summary of the method: as §2
Pseudomonas aeruginosa [9] = assay: Antibacterial activity against Pseudomonas aeruginosa ATCC 27853 assessed as diameter of zone inhibition measured after 18 hrs by CLSI disc diffusion method; format: functional, organism-based; summary of the method: as §2
Burkholderia cepacia = assay: Antibacterial activity against Burkholderia cepacia ATCC 25416 measured after 18 hrs by CLSI broth dilution method; format: functional; conditions: ATCC 25416, 18 h; summary of the method: as §3
Escherichia coli [10] = assay: Antibacterial activity against Escherichia coli ATCC 25922 measured after 18 hrs by CLSI broth dilution method; format: functional; conditions: ATCC 25922, 18 h; summary of the method: as §3
Candida tropicalis [11] = assay: Antifungal activity against Candida tropicalis IBA 171 assessed as decrease in fungal cell growth at 0.78 to 12.5 mg/L incubated for 24 hrs by CLSI broth dilution method; format: functional; conditions: IBA 171, 24 h
Summary of the method: (§4)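 Yeast broth dilution in RPMI 1640 with 2% glucose, compounds in DMSO. Yeasts pre-grown on Sabouraud dextrose agar. Growth read after 35 °C, 24 h.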

Klebsiella pneumoniae = assay: Antibacterial activity against Klebsiella pneumoniae ATCC 13883 assessed as fold reduction of MIC in presence of efflux pump inhibitor PAbetaN incubated for 18 hrs by broth microdilution method; format: functional; summary of the method: as §1
Candida tropicalis [12] = assay: Antifungal activity against Candida tropicalis IBA 171 assessed as diameter of zone inhibition incubated for 24 hrs by CLSI disc diffusion method; format: functional
Summary of the method: (§5)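 Yeast disc diffusion on Mueller-Hinton agar supplemented with 2% glucose and 0.5 mg/L methylene blue. Compounds in DMSO. Yeasts subcultured on Sabouraud dextrose agar before testing. Zones read after 35 °C, 24 h.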

Acinetobacter baumannii [13] = assay: Antibacterial activity against Acinetobacter baumannii ATCC 19606 assessed as diameter of zone inhibition measured after 18 hrs by CLSI disc diffusion method; format: functional; summary of the method: as §2
Candida albicans = assay: Antifungal activity against Candida albicans ATCC 90028 assessed as decrease in fungal cell growth at 0.78 to 12.5 mg/L incubated for 24 hrs by CLSI broth dilution method; format: functional; conditions: ATCC 90028, 24 h; summary of the method: as §4
[14] = test system: Stenotrophomonas maltophilia; assay: Antibacterial activity against Stenotrophomonas maltophilia ATCC 13637 measured after 18 hrs by CLSI broth dilution method; format: functional; conditions: ATCC 13637, 18 h; summary of the method: as §3
Bacillus subtilis = assay: Antibacterial activity against Bacillus subtilis ATCC 6633 assessed as diameter of zone inhibition measured after 18 hrs by CLSI disc diffusion method; format: functional; summary of the method: as §2
Staphylococcus aureus = assay: Antibacterial activity against Staphylococcus aureus ATCC 6538P measured after 18 hrs by CLSI broth dilution method; format: functional; summary of the method: as §3
[15] = test system: Meyerozyma guilliermondii; assay: Antifungal activity against Candida guilliermondii IBA 155 assessed as diameter of zone inhibition incubated for 24 hrs by CLSI disc diffusion method; format: functional; summary of the method: as §5
Pseudomonas aeruginosa [16] = assay: Antibacterial activity against Pseudomonas aeruginosa ATCC 27853 assessed as fold reduction of MIC in presence of efflux pump inhibitor PAbetaN incubated for 18 hrs microdilution method; format: functional; summary of the method: as §1
Proteus mirabilis [17] = assay: Antibacterial activity against Proteus mirabilis ATCC 12453 assessed as fold reduction of MIC in presence of efflux pump inhibitor PAbetaN incubated for 18 hrs by broth microdilution method; format: functional; summary of the method: as §1
Enterococcus faecalis = assay: Antibacterial activity against Enterococcus faecalis ATCC 29212 measured after 18 hrs by CLSI broth dilution method; format: functional; conditions: ATCC 29212, 18 h; summary of the method: as §3
Saccharomyces cerevisiae [18] = assay: Antifungal activity against Saccharomyces cerevisiae ATCC 9763 diameter of zone inhibition incubated for 24 hrs by CLSI disc diffusion method; format: functional
Summary of the method: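 Disc-diffusion run on Mueller-Hinton II agar with 2% glucose and 0.5 mg/L methylene blue, using compounds in DMSO. Yeast was precultured on Sabouraud dextrose agar (24–48 h, 30 °C). Zones read after 24 h at 35 °C.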

[19] = test system: Meyerozyma guilliermondii; assay: Antifungal activity against Candida guilliermondii IBA 155 assessed as decrease in fungal cell growth at 0.78 to 12.5 mg/L incubated for 24 hrs by CLSI broth dilution method; format: functional; conditions: IBA 155, 24 h; summary of the method: as §4
Enterobacter cloacae [20] = assay: Antibacterial activity against Enterobacter cloacae DSM 6234 assessed as fold reduction of MIC in presence of efflux pump inhibitor PAbetaN incubated for 18 hrs by broth microdilution method; format: functional; summary of the method: as §1
Candida parapsilosis = assay: Antifungal activity against Candida parapsilosis ATCC 22019 assessed as diameter of zone inhibition incubated for 24 hrs by CLSI disc diffusion method; format: functional; summary of the method: as §5
Serratia marcescens [21] = conditions: ATCC 13880
Saccharomyces cerevisiae [22] = assay: Antifungal activity against Saccharomyces cerevisiae ATCC 9763 assessed as decrease in fungal cell growth at 0.78 to 12.5 mg/L incubated for 24 hrs by CLSI broth dilution method; format: functional; conditions: ATCC 9763, 24 h
Summary of the method: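 Yeast strain subcultured on Sabouraud dextrose agar for 24–48 h at 30 °C before testing. Compounds dissolved in DMSO.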

Serratia marcescens [23] = assay: Antibacterial activity against Serratia marcescens ATCC 13880 assessed as fold reduction of MIC in presence of efflux pump inhibitor PAbetaN incubated for 18 hrs by broth microdilution method; format: functional; summary of the method: as §1
Enterobacter cloacae [24] = assay: Antibacterial activity against Enterobacter cloacae DSM 6234 measured after 18 hrs by CLSI broth dilution method; format: functional; conditions: DSM 6234, 18 h; summary of the method: as §3

Compound | fold change (FC) (Acinetobacter baumannii [1]) | diameter of the inhibition zone (DIZ) (Escherichia coli [2]) | diameter of the inhibition zone (DIZ) (Proteus mirabilis [3]) | diameter of the inhibition zone (DIZ) (Enterococcus faecium) | pKa [4] | diameter of the inhibition zone (DIZ) [5] | MIC [6] | diameter of the inhibition zone (DIZ) (Enterobacter cloacae [7]) | diameter of the inhibition zone (DIZ) [8] | diameter of the inhibition zone (DIZ) (Pseudomonas aeruginosa [9]) | MIC (Burkholderia cepacia) | MIC (Escherichia coli [10]) | MIC (Candida tropicalis [11]) | fold change (FC) (Klebsiella pneumoniae) | diameter of the inhibition zone (DIZ) (Candida tropicalis [12]) | diameter of the inhibition zone (DIZ) (Acinetobacter baumannii [13]) | MIC (Candida albicans) | MIC [14] | diameter of the inhibition zone (DIZ) (Bacillus subtilis) | MIC (Staphylococcus aureus) | also measured
C[Si]1(C)OB(O)c2cc3c(c(F)c21)COB3O | 8 | inactive | inactive | 16 mm | 6.3 | 13 mm | 6.25 µg/mL (≈ 24.8 µM) | inactive | 34 mm | inactive | > 400 µg/mL | 400 µg/mL (≈ 1590 µM) | 100 µg/mL (≈ 397 µM) | 32 | inactive | inactive | 100 µg/mL (≈ 397 µM) | 200 µg/mL (≈ 794 µM) | 29 mm | 3.12 µg/mL (≈ 12.4 µM) | diameter of the inhibition zone (DIZ) [15]: inactive; fold change (FC) (Pseudomonas aeruginosa [16]): 8; fold change (FC) (Proteus mirabilis [17]): 8; MIC (Enterococcus faecalis): 100 µg/mL (≈ 397 µM); diameter of the inhibition zone (DIZ) (Saccharomyces cerevisiae [18]): inactive; MIC [19]: 400 µg/mL (≈ 1590 µM); fold change (FC) (Enterobacter cloacae [20]): 64; diameter of the inhibition zone (DIZ) (Candida parapsilosis): inactive; DIZ (Serratia marcescens [21]): inactive; MIC (Saccharomyces cerevisiae [22]): 100 µg/mL (≈ 397 µM); fold change (FC) (Serratia marcescens [23]): 16; MIC (Enterobacter cloacae [24]): > 400 µg/mL
C[Si]1(C)OB(O)c2cc(F)c(CO)c(F)c21 | 2 | inactive | inactive | inactive | 5.8 | inactive | 200 µg/mL (≈ 819 µM) | inactive | 19 mm | inactive | > 400 µg/mL | > 400 µg/mL | > 400 µg/mL | 2 | inactive | inactive | > 400 µg/mL | 200 µg/mL (≈ 819 µM) | 11 mm | 200 µg/mL (≈ 819 µM) | diameter of the inhibition zone (DIZ) [15]: inactive; fold change (FC) (Pseudomonas aeruginosa [16]): 4; fold change (FC) (Proteus mirabilis [17]): 4; MIC (Enterococcus faecalis): > 400 µg/mL; diameter of the inhibition zone (DIZ) (Saccharomyces cerevisiae [18]): inactive; MIC [19]: > 400 µg/mL; fold change (FC) (Enterobacter cloacae [20]): 8; diameter of the inhibition zone (DIZ) (Candida parapsilosis): inactive; DIZ (Serratia marcescens [21]): inactive; MIC (Saccharomyces cerevisiae [22]): 400 µg/mL (≈ 1640 µM); fold change (FC) (Serratia marcescens [23]): 4; MIC (Enterobacter cloacae [24]): > 400 µg/mL
